LEDGF integ inh = blocks HIV-1 LEDGF/p75-dependent DNA integration; TR-FRET IN-LEDGF/p75 DNA integration, Eu/Cy5; inhibition, % at 3.7 µM; AID 743269; 0.64% of 370,000 active;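 active = inhibition above the screen-wide mean plus 3 SD, cut at about 13% in these data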;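 note: signal is the Cy5 over europium emission ratio at 671 and 618 nm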
MBD2 DNA inh = inhibitors of human MBD2 binding to methylated oligonucleotide; Q9UBB5; TR-FRET; inhibition, % at 4.4 µM; 0.31% of 370,000 active; in the data active = inhibition above about 13%
Target sequence (Q9UBB5 whole entry, looked up): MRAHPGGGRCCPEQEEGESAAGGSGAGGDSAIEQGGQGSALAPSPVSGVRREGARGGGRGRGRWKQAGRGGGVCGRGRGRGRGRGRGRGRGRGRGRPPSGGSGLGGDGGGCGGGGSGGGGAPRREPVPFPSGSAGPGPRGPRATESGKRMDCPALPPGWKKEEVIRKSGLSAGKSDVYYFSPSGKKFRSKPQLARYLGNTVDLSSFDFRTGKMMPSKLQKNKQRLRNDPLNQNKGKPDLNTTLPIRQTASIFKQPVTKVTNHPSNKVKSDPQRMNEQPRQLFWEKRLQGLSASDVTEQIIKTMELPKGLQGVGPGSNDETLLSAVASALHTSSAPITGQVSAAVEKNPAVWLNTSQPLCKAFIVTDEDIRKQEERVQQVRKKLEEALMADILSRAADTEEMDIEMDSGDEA
UHRF1 MBD2 ctr = blocks human UHRF1 binding to methylated DNA; UHRF1 binding to methylated oligo, TR-FRET; inhibition, % at 4.4 µM; 0.75% of 370,000 active; in the data active = inhibition above about 21%;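 note: UHRF1 SRA domain binding a hemimethylated CpG hairpin DNA probe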
NSD2 inh = inhibitors of human histone methyltransferase NSD2; O96028; NSD2 peptide methylation, AlphaScreen, 120 min; inhibition, % at 12.5 µM; 0.54% of 310,000 active; in the data active = inhibition above about 50%
TDP2 absorb = TDP2 (human) inhibition, absorbance primary screen | O95551 | recombinant TDP2, T5PNP hydrolysis, p-nitrophenol absorbance 415 nm | inhibition, % at 12.8 µM | 0.34% of 370,000 active | AID 720702;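 active = inhibition above the mean of all tested compounds plus 3 SD, set per campaign, cut at about 25% in these data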
Target sequence (O95551 whole entry, looked up): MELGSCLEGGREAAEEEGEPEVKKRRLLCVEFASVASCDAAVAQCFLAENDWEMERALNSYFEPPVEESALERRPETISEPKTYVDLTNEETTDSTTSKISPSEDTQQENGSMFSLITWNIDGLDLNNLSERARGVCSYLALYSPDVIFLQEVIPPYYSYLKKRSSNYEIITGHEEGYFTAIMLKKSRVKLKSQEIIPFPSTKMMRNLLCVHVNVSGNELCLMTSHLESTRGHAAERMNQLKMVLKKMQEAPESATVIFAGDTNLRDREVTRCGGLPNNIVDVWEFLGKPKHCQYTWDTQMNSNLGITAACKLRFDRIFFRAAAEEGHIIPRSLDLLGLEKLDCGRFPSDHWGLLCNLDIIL
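test system = human TDP2 enzyme | input = TDP2 enzyme at 120 nM final | medium = 50 mM Tris-HCl pH 7.5 with Mg2+, KCl, DTT, BSA | also added = T5PNP substrate, 5 mM | times = 2 h at 37 °C | technique = epi absorbance | benchmarks = high control without enzyme, low control DMSO plus TDP2 | replication = each compound tested once, singlicate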
CASP6 VEID inh = blocks human caspase-6 cleavage activity. P55212. purified caspase-6, Z-VEID-R110 cleavage fluorescence. inhibition, % at 12.5 µM. 0.53% of 350,000 active. AID 686996;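 active = mean inhibition across replicates at least about 35%, with every replicate also reaching that limit, limit read from the data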
TDP2 inh conf = confirmation of human TDP2 inhibitors; AID 743263; inhibition, % at 12.8 µM; 22% of 1,100 active; recombinant human TDP2, absorbance read-out; shares compounds with TDP2 absorb; in the data active = inhibition above about 25%
Of the large screens only hits and unclear results are named; the others gave an inactive call (follow-up assays come after a bar, where shown). Only some compounds are listed: those with a hit (about 1.8% of all), similar ones and a draw of the others.

CCOC(=O)c1ccc2[nH]c3c(c2c1)CCCC3	none
Cc1nn(-c2ccccc2)c(N)c1C1(O)C(=O)Nc2ccc([N+](=O)[O-])cc21 (stereo not drawn)	TDP2 absorb 33 | TDP2 inh conf inactive
COC(=O)CCCC1=CC2=C(c3ccccc3)C(=O)C(C)(OC(=O)C3CCCC3)C(=O)C2=CN1CC(C)C (stereo not drawn)	TDP2 absorb 25 (no result: NSD2 inh) | TDP2 inh conf inactive
COC(=O)C1=CN(Cc2ccccc2)C=C(C(=O)OC)C1c1ccc(OC)c(OC)c1	TDP2 absorb 26 | TDP2 inh conf inactive
CCOc1ccc(N2CC(C(=O)N3CCN(C(=O)c4ccco4)CC3)CC2=O)cc1 (stereo not drawn)	TDP2 absorb 26 | TDP2 inh conf inactive
Fc1ccc(NC(=S)Nc2cccc3cnccc23)cc1	TDP2 absorb 30, CASP6 VEID inh 36 | TDP2 inh conf inactive
CCc1ccc2cc(C)cc(C)c2n1	none (no result: NSD2 inh)
CCc1ccc2cc(F)cc(F)c2n1	TDP2 absorb 45 (no result: NSD2 inh) | TDP2 inh conf inactive
O=C(C[C@@H]1C[C@@H]2c3cc(NC(=O)c4ccc5c(c4)OCO5)ccc3O[C@@H]2[C@@H](CO)O1)NCc1cccc(F)c1	none (no result: LEDGF integ inh, MBD2 DNA inh, UHRF1 MBD2 ctr, NSD2 inh, TDP2 absorb)
COC(=O)c1cc(NC(=O)c2cc3ccccc3o2)cc(C(=O)OC)c1	TDP2 absorb 26 | TDP2 inh conf inactive
COC(=O)c1ccccc1NC(=O)NCc1cccnc1	none (no result: CASP6 VEID inh)
Nc1ccc2c(c1)C(=O)c1ccccc1-2	none (no result: NSD2 inh)
C[C@H](CO)N1C[C@H](C)[C@H](CN(C)S(=O)(=O)c2cccs2)Oc2ncc(/C=C/c3ccccc3)cc2C1=O	none (no result: LEDGF integ inh, MBD2 DNA inh, UHRF1 MBD2 ctr, NSD2 inh, TDP2 absorb)
Cc1cccc(CN2CCSCC2)c1	TDP2 absorb 27 | TDP2 inh conf inactive
Cc1ccc(S(=O)(=O)N(C)C[C@H]2Oc3ncc(C#CC4(O)CCCC4)cc3C(=O)N([C@@H](C)CO)C[C@H]2C)cc1	none (no result: LEDGF integ inh, MBD2 DNA inh, UHRF1 MBD2 ctr, NSD2 inh, TDP2 absorb)
CCOC(=O)c1ccc(NC2=CC(=O)C(=O)c3ccccc32)cc1	none (no result: CASP6 VEID inh)
S=C(Nc1ccc(Cl)cc1)Nc1cccc2cnccc12	TDP2 absorb 35 | TDP2 inh conf 31
COc1cc(C2C(C#N)=C(N)Oc3n[nH]c(-c4cccnc4)c32)cc(Br)c1O (stereo not drawn)	TDP2 absorb 31 (no result: NSD2 inh) | TDP2 inh conf inactive
CCOc1ccc2noc3c2c1C(=O)c1ccccc1-3	TDP2 absorb 39 (no result: NSD2 inh, CASP6 VEID inh) | TDP2 inh conf 34
CCOc1ccccc1NC(=O)C(NCCN(C)C)c1ccccc1 (stereo not drawn)	TDP2 absorb 27 | TDP2 inh conf inactive
O=C(CCCCl)NC1=NN(c2ccccc2)C(=O)C1	none
CC(C(=O)NC1C=CS(=O)(=O)C1)N1C(=O)/C(=C/c2cccc(Cl)c2)SC1=S (stereo not drawn)	TDP2 absorb 27 | TDP2 inh conf inactive
O=C(Nc1cccc(F)c1)N1CC(=O)N2[C@H](CO)[C@H](c3ccc(-c4ccccc4F)cc3)[C@H]2C1	none (no result: LEDGF integ inh, MBD2 DNA inh, UHRF1 MBD2 ctr, NSD2 inh, TDP2 absorb)
C[C@H](CO)N1C[C@H](C)[C@@H](CN(C)Cc2ccc(C(=O)Nc3ccccc3N)cc2)Oc2ccc(NC(=O)CCN3CCOCC3)cc2C1=O	none (no result: LEDGF integ inh, MBD2 DNA inh, UHRF1 MBD2 ctr, NSD2 inh, TDP2 absorb)
O=S(=O)(NN=C(c1ccccc1)c1ccccc1)c1ccccc1	none
O=C1Nc2c(Cl)cc(Cl)cc2C1=O	NSD2 inh 118, TDP2 absorb 49 | TDP2 inh conf 54
N#CC1=C(N)Oc2n[nH]c(-c3cccs3)c2C1c1cccs1 (stereo not drawn)	TDP2 absorb 29 (no result: CASP6 VEID inh) | TDP2 inh conf inactive
COC(=O)[C@H]1[C@H](CO)[C@H]2Cn3c(ccc(-c4ccccc4OC)c3=O)[C@H]2N1CC1CCCCC1	none (no result: LEDGF integ inh, MBD2 DNA inh, UHRF1 MBD2 ctr, NSD2 inh, TDP2 absorb)
Nc1ccc(C#Cc2ccc3c(=O)c4ccccc4oc3c2)cc1	UHRF1 MBD2 ctr 23, TDP2 absorb 27 (no result: NSD2 inh) | TDP2 inh conf inactive
Cn1nccc1C(=O)N1CCC(Cc2ccccc2)CC1	TDP2 absorb 45 | TDP2 inh conf inactive
COc1ccccc1-c1ccc(SCC(=O)NC2CCCC2)nn1	TDP2 absorb 37 | TDP2 inh conf inactive
O=C1c2ccc(Oc3cccc([N+](=O)[O-])c3)cc2C(=O)N1c1ccccn1	none
CSc1ccc(C2C(C#N)=C(N)Oc3c2ccc(=O)c2c(C)oc(C)c32)cc1 (stereo not drawn)	none (no result: NSD2 inh, CASP6 VEID inh)
COc1ccc(CN2CCN(Cc3ccco3)CC2)c(OC)c1	TDP2 absorb 27 | TDP2 inh conf inactive
C[C@@H]1CN([C@H](C)CO)C(=O)c2cc(NS(=O)(=O)c3ccc(F)cc3)ccc2O[C@@H]1CN(C)S(=O)(=O)c1ccc(F)cc1	none (no result: LEDGF integ inh, MBD2 DNA inh, UHRF1 MBD2 ctr, NSD2 inh, TDP2 absorb)
CCOC(=O)C(=O)N/N=C/c1cccc(Br)c1	TDP2 absorb 25 | TDP2 inh conf inactive
CC(C)(C)C(=O)[C@@H]1[C@@H]2C(=O)N(c3ccc4c(c3)OCCO4)C(=O)[C@@H]2C2c3ccccc3C=CN21 (stereo partly drawn)	TDP2 absorb 27 (no result: CASP6 VEID inh) | TDP2 inh conf inactive
CO[C@@H]1CN(C)C(=O)c2ccc(NC(=O)Nc3cccc(F)c3)cc2OC[C@@H](C)N(C(=O)Nc2c(C)noc2C)C[C@H]1C	none (no result: LEDGF integ inh, MBD2 DNA inh, UHRF1 MBD2 ctr, NSD2 inh, TDP2 absorb)
C[C@H](CO)N1C[C@H](C)[C@@H](CN(C)S(=O)(=O)c2ccc(F)cc2)Oc2cc(C3=CCCCC3)ccc2S1(=O)=O	none (no result: LEDGF integ inh, MBD2 DNA inh, UHRF1 MBD2 ctr, NSD2 inh, TDP2 absorb)
CCCN=C(C)C1=C(O)c2ccccc2C1=O	none
Cc1ccccc1CN1CCN(C(=O)c2ccc(F)cc2)CC1	TDP2 absorb 29 | TDP2 inh conf inactive
Cc1cc(C)c(S(=O)(=O)N2CCN(C(=O)c3ccc4c(c3)OCO4)CC2)c(C)c1	TDP2 absorb 29 | TDP2 inh conf inactive
Cc1ccc(-c2ccc3c(c2)O[C@H](CN(C)C(=O)Nc2ccc(F)cc2)[C@H](C)CN([C@@H](C)CO)S3(=O)=O)cc1	none (no result: LEDGF integ inh, MBD2 DNA inh, UHRF1 MBD2 ctr, NSD2 inh, TDP2 absorb)
COc1ccc(N(CC(=O)Nc2ccc(OC)c(OC)c2)S(=O)(=O)c2ccccc2)cc1Cl	none
Cc1ccc(-n2nc(C)c3c2OC(N)=C(C#N)C3c2ccc(F)cc2)cc1 (stereo not drawn)	TDP2 absorb 49 (no result: CASP6 VEID inh) | TDP2 inh conf inactive
O=C(NCc1cc(F)cc(F)c1)[C@@H]1[C@@H](CO)[C@@H]2Cn3c(cccc3=O)[C@H]1N2C(=O)c1ccccn1	none (no result: LEDGF integ inh, MBD2 DNA inh, UHRF1 MBD2 ctr, NSD2 inh, TDP2 absorb)
CCCCn1c(NC(=O)c2ccco2)c(S(=O)(=O)c2ccc(C)cc2)c2nc3ccccc3nc21	none (no result: NSD2 inh)
CCC(C)Nc1nc(CN2CCOCC2)nc2sc3c(c12)CCC3 (stereo not drawn)	none (no result: CASP6 VEID inh)
COc1ccc2c3c(n(C)c2c1)[C@H](CO)N(C(C)=O)CC31CN(S(=O)(=O)c2ccccc2)C1	none (no result: LEDGF integ inh, MBD2 DNA inh, UHRF1 MBD2 ctr, NSD2 inh, TDP2 absorb)
COc1ccc(OC)c(C(=O)COC(=O)c2ccc(C)o2)c1	TDP2 absorb 29 (no result: CASP6 VEID inh) | TDP2 inh conf inactive
